The text below walks through data of ChEMBL document CHEMBL1137713, “Synthesis and antimalarial activity of pyrazolo and pyrimido benzothiazine dioxide derivatives” (2009).

The inhibition is how much of the control response was suppressed.

Test [1] deals with Plasmodium berghei. Put plainly: Antimalarial activity against chloroquine-sensitive Plasmodium berghei ANKA infected BALB/c mice (Mus musculus) erythrocytes at 10 uM after 18 hrs as reduced hemoglobin hydrolysis. In kind it is functional. The method in brief: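 Trophozoite-rich extract from P. berghei-infected mouse blood (30–50% parasitemia, Percoll-enriched mature forms, saponin-lysed, freeze-thawed) digests native mouse hemoglobin with 10 mM GSH in 0.2 M acetate buffer pH 5.4. Compound is added in DMSO. Incubation is 37 °C for 18 h. Globin 14 kDa band is assessed by SDS-PAGE densitometry against a DMSO control and expressed as % inhibition of hydrolysis.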

Test [2] deals with T1, Histidine-rich protein PFHRP-II (Plasmodium falciparum) (UniProt P05227).
T1 sequence (whole entry): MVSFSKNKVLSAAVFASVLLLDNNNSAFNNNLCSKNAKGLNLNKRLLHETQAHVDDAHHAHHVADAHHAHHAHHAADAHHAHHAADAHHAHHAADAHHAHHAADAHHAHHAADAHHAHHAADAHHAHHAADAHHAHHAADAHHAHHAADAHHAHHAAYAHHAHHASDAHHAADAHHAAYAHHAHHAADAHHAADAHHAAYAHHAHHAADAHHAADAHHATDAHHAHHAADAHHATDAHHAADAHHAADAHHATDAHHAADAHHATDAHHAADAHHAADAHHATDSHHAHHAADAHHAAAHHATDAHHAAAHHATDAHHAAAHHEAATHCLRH
Put plainly: Inhibition of beta-hematin formation assessed as inhibition of flavoprotein polymerization at 5 to 100 mM after 48 hrs. In kind it is functional. The method in brief:
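Hemin chloride in DMSO is mixed with compound in DMSO (100–5 range), tested in triplicate, with water or DMSO controls. Reaction is started with 0.2 M acetate buffer pH 4.4 and run at 37 °C for 48 h. Pellet is washed twice with DMSO, dissolved in 0.2 N NaOH, diluted 1:2 in 0.1 N NaOH, and read at 405 nm. Result is % inhibition of FP polymerization.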

The test system of test [3] is Plasmodium berghei. Put plainly: Antimalarial activity against chloroquine-sensitive Plasmodium berghei ANKA infected BALB/c mice (Mus musculus) erythrocytes at 20 mg/kg intraperitoneal dose for 4 days as parasitaemia.
Test [4] deals with Plasmodium berghei. Put plainly: Antimalarial activity as MST against chloroquine-sensitive Plasmodium berghei ANKA infected BALB/c mice (Mus musculus) erythrocytes at 20 mg/kg intraperitoneal dose for 4 days (RVb=11.66+/-1.66 days). Format: functional.
The test system of test [5] is Plasmodium berghei. Put plainly: Antimalarial activity against chloroquine-sensitive Plasmodium berghei ANKA infected BALB/c mice (Mus musculus) erythrocytes at 20 mg/kg intraperitoneal dose for 4 days.
The test system of test [6] is Plasmodium berghei. Put plainly: Antimalarial activity as parasitaemia against chloroquine-sensitive Plasmodium berghei ANKA infected BALB/c mice (Mus musculus) erythrocytes at 25 mg/kg intraperitoneal dose for 4 days. In kind it is functional. The method in brief:
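Male Balb-C mice infected with 10^6 P. berghei ANKA-infected erythrocytes; n=6. Compound is given as a DMSO stock diluted in 2% saline–Tween 20, ip once daily for 4 days starting 2 h post-infection. Chloroquine is given at 25 mg/kg. Day-4 parasitemia is read from Giemsa smears and survival days are recorded versus untreated controls. Mean ± SEM.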

The subject of test [7] is Plasmodium berghei. Put plainly: Antimalarial activity as MST against chloroquine-sensitive Plasmodium berghei ANKA infected BALB/c mice (Mus musculus) erythrocytes at 25 mg/kg intraperitoneal dose for 4 days (RVb=11.66+/-1.66 days). Format: functional.

The source made the active and inactive calls. The rule behind the calls is not given here.

Take `COc1ccc(N2c3ccc(Cl)cc3S(=O)(=O)c3c(N)nc(N)nc32)cc1`: in the test with Plasmodium berghei [1], the inhibition at 10 µM worked out at 0%. The inhibition in test [2] was less than 5%.
The corresponding values for `COc1ccc(N2c3cc(Cl)ccc3S(=O)(=O)c3c(N)nc(N)nc32)cc1` are 40.9% and less than 5%.
`COc1cccc(N2c3ccc(Cl)cc3S(=O)(=O)c3c(N)n[nH]c32)c1`: in the test on Plasmodium berghei [1], at 10 µM the inhibition was 0%. Moreover, the inhibition in test [2] was less than 5%.
In turn, `Cc1ccccc1N1c2cc(Cl)ccc2S(=O)(=O)c2c(N)nc(N)nc21` showed an inhibition at 10 µM in the test on Plasmodium berghei [1] of 72.6%. In addition, in test [2], the inhibition is less than 5%.
With `Cc1ccc(C)c(N2c3cc(Cl)ccc3S(=O)(=O)c3c(N)n[nH]c32)c1`, the inhibition at 10 µM with Plasmodium berghei [1] came to 69.4%. Moreover, in test [2], the inhibition was less than 5%.
On to `Cc1ccccc1N1c2ccc(Cl)cc2S(=O)(=O)c2c(N)n[nH]c21`, for which testing at 10 µM in the test with Plasmodium berghei [1] gave an inhibition of 0%. For the same compound, the inhibition in test [2] was less than 5%.
For `Cc1ccc(N2c3ccc(Cl)cc3S(=O)(=O)c3c(N)nc(N)nc32)cc1`, at 10 µM the inhibition in the test on Plasmodium berghei [1] was 0%. For the same compound, in test [2], the inhibition was less than 5%.
`CC(=O)N[C@@H](CC(C)C)C(=O)N[C@@H](CC(C)C)C(=O)N[C@H](C=O)CCCNC(=N)N` [LEUPEPTIN] returned an inhibition at 10 µM in the test with Plasmodium berghei [1] of 89.1%.
In turn, `Nc1n[nH]c2c1S(=O)(=O)c1cc(Cl)ccc1N2c1cccc(Cl)c1` returned an inhibition at 10 µM in the test on Plasmodium berghei [1] of 0%. The inhibition in test [2] was less than 5%.
In the case of `Nc1n[nH]c2c1S(=O)(=O)c1ccc(Cl)cc1N2c1ccc(Cl)c(Cl)c1`, the inhibition at 10 µM with Plasmodium berghei [1] came out at 67.6%. The inhibition in test [2] was less than 5%.
As for `Nc1nc(N)c2c(n1)N(c1ccc(Br)cc1)c1ccc(Cl)cc1S2(=O)=O`, the inhibition at 10 µM with Plasmodium berghei [1] came out at 0%. Besides, the inhibition in test [2] is less than 5%.
In turn, `Nc1nc(N)c2c(n1)N(c1ccccc1)c1cc(Cl)ccc1S2(=O)=O` showed an inhibition at 10 µM with Plasmodium berghei [1] of 83.7%. In addition, the inhibition in test [2] is less than 5%. Besides, the Activity is 12.7% with Plasmodium berghei [3] and 10.8 days with Plasmodium berghei [4].
Compound `Nc1nc(N)c2c(n1)N(c1ccc(Cl)c(Cl)c1)c1cc(Cl)ccc1S2(=O)=O` showed an inhibition at 10 µM in the test with Plasmodium berghei [1] of 76%. Besides, the inhibition in test [2] is less than 5%.
`COc1ccc(N2c3ccc(Cl)cc3S(=O)(=O)c3c(N)n[nH]c32)cc1` had an inhibition at 10 µM in the test on Plasmodium berghei [1] of 0%. In addition, in test [2], the inhibition was less than 5%.
Consider `Cc1ccccc1N1c2cc(Cl)ccc2S(=O)(=O)c2c(N)n[nH]c21`, for which, in the test with Plasmodium berghei [1], the inhibition at 10 µM amounted to 92.3%. The inhibition in test [2] was less than 5%. In addition, the results for the Activity in the test on Plasmodium berghei [3] and in the test with Plasmodium berghei [4] were 9.75% and 13 days, respectively. The result with Plasmodium berghei [5] was inactive.
The compound `COc1cccc(N2c3cc(Cl)ccc3S(=O)(=O)c3c(N)n[nH]c32)c1` showed an inhibition at 10 µM in the test with Plasmodium berghei [1] of 47.3%. For the same compound, in test [2], the inhibition is less than 5%.
The corresponding values for `Nc1nc(N)c2c(n1)N(c1ccc(Cl)c(Cl)c1)c1ccc(Cl)cc1S2(=O)=O` are 0% and less than 5%.
On to `Cc1ccccc1N1c2ccc(Cl)cc2S(=O)(=O)c2c(N)nc(N)nc21`, for which the inhibition at 10 µM in the test on Plasmodium berghei [1] was 0%. Further, the inhibition in test [2] was less than 5%.
In the test with Plasmodium berghei [1], `Cc1ccc(C)c(N2c3cc(Cl)ccc3S(=O)(=O)c3c(N)nc(N)nc32)c1` displayed an inhibition at 10 µM of 64.6%. Moreover, the inhibition in test [2] was less than 5%.
As to `CCN(CC)CCCC(C)Nc1ccnc2cc(Cl)ccc12` (configuration not stated) [CHLOROQUINE], the Activity came out at 1.3% in the test with Plasmodium berghei [6] and 30 days with Plasmodium berghei [7]. The inhibition at 10 µM in the test on Plasmodium berghei [1] stood at 24.1%.
The compound `COc1cccc(N2c3ccc(Cl)cc3S(=O)(=O)c3c(N)nc(N)nc32)c1` showed an inhibition at 10 µM in the test on Plasmodium berghei [1] of 0%. Further, in test [2], the inhibition was less than 5%.
Compound `Cc1ccc(C)c(N2c3ccc(Cl)cc3S(=O)(=O)c3c(N)n[nH]c32)c1` came in with an inhibition at 10 µM in the test on Plasmodium berghei [1] of 0%. Besides, the inhibition in test [2] is less than 5%.
For `Nc1n[nH]c2c1S(=O)(=O)c1cc(Cl)ccc1N2c1ccc(Cl)c(Cl)c1` the same measures were 0% and less than 5%.
Compound `Nc1n[nH]c2c1S(=O)(=O)c1ccc(Cl)cc1N2c1cccc(Cl)c1` came in with an inhibition at 10 µM with Plasmodium berghei [1] of 58.9%. In addition, the inhibition in test [2] amounted to 85.4%. Further, the Activity with Plasmodium berghei [3] worked out at 10.33%; in the test with Plasmodium berghei [4] it was 12.5 days.
In the test with Plasmodium berghei [1], `Nc1n[nH]c2c1S(=O)(=O)c1cc(Cl)ccc1N2c1ccccc1` returned an inhibition at 10 µM of 0%. Besides, in test [2], the inhibition was less than 5%.
Compound `CC(C)CC(=O)N[C@H](C(=O)N[C@H](C(=O)N[C@@H](CC(C)C)[C@@H](O)CC(=O)N[C@@H](C)C(=O)N[C@@H](CC(C)C)[C@@H](O)CC(=O)O)C(C)C)C(C)C` [PEPSTATIN] yielded an inhibition at 10 µM with Plasmodium berghei [1] of 92.9%.
In turn, `Nc1n[nH]c2c1S(=O)(=O)c1ccc(Cl)cc1N2c1ccc(Br)cc1` yielded an inhibition at 10 µM with Plasmodium berghei [1] of 26.7%. Also, the inhibition in test [2] is less than 5%.
Take `Cc1ccc(N2c3cc(Cl)ccc3S(=O)(=O)c3c(N)n[nH]c32)cc1`: at 10 µM the inhibition in the test with Plasmodium berghei [1] was 78.8%. The inhibition in test [2] is less than 5%.
Compound `Nc1n[nH]c2c1S(=O)(=O)c1cc(Cl)ccc1N2c1ccc(Cl)cc1` displayed an inhibition at 10 µM in the test on Plasmodium berghei [1] of 0%. Also, the inhibition in test [2] is less than 5%.
Consider `Cc1ccc(N2c3ccc(Cl)cc3S(=O)(=O)c3c(N)n[nH]c32)cc1`, for which testing at 10 µM with Plasmodium berghei [1] gave an inhibition of 0%. The inhibition in test [2] is less than 5%.
`Nc1nc(N)c2c(n1)N(c1ccc(Cl)cc1)c1ccc(Cl)cc1S2(=O)=O`: in the test on Plasmodium berghei [1], at 10 µM the inhibition was 0%. Moreover, the inhibition in test [2] is less than 5%.
On to `Nc1n[nH]c2c1S(=O)(=O)c1ccc(Cl)cc1N2c1ccc(Cl)cc1`, for which testing at 10 µM in the test on Plasmodium berghei [1] gave an inhibition of 55.8%. Moreover, in test [2], the inhibition is less than 5%.
In the test with Plasmodium berghei [1], `Nc1nc(N)c2c(n1)N(c1cccc(Cl)c1)c1cc(Cl)ccc1S2(=O)=O` had an inhibition at 10 µM of 0%. For the same compound, the inhibition in test [2] is less than 5%.
In the case of `Nc1nc(N)c2c(n1)N(c1ccccc1)c1ccc(Cl)cc1S2(=O)=O`, in the test on Plasmodium berghei [1], the inhibition at 10 µM was found to be 0%. In addition, the inhibition in test [2] was less than 5%.
In the test with Plasmodium berghei [1], `Cc1ccc(C)c(N2c3ccc(Cl)cc3S(=O)(=O)c3c(N)nc(N)nc32)c1` had an inhibition at 10 µM of 0%. In addition, the inhibition in test [2] is less than 5%.
The corresponding values for `Nc1nc(N)c2c(n1)N(c1ccc(Cl)cc1)c1cc(Cl)ccc1S2(=O)=O` are 67.2% and less than 5%.
For `Nc1nc(N)c2c(n1)N(c1ccc(Br)cc1)c1cc(Cl)ccc1S2(=O)=O`, in the test on Plasmodium berghei [1], 10 µM produced 49% inhibition. Further, in test [2], the inhibition was less than 5%.
For the compound `Nc1n[nH]c2c1S(=O)(=O)c1ccc(Cl)cc1N2c1ccccc1`, in the test with Plasmodium berghei [1], the inhibition at 10 µM is 76.4%. The inhibition in test [2] is less than 5%.
For `Nc1nc(N)c2c(n1)N(c1cccc(Cl)c1)c1ccc(Cl)cc1S2(=O)=O` the same measures were 0% and less than 5%.
For `COc1ccc(N2c3cc(Cl)ccc3S(=O)(=O)c3c(N)n[nH]c32)cc1` the same measures were 54.8% and less than 5%.
`Nc1n[nH]c2c1S(=O)(=O)c1cc(Cl)ccc1N2c1ccc(Br)cc1` displayed an inhibition at 10 µM in the test on Plasmodium berghei [1] of 0%. In addition, in test [2], the inhibition was less than 5%.
As to `Cc1ccc(N2c3cc(Cl)ccc3S(=O)(=O)c3c(N)nc(N)nc32)cc1`, the inhibition at 10 µM in the test on Plasmodium berghei [1] came out at 50.1%. The inhibition in test [2] was less than 5%.
`COc1cccc(N2c3cc(Cl)ccc3S(=O)(=O)c3c(N)nc(N)nc32)c1` came in with an inhibition at 10 µM with Plasmodium berghei [1] of 56.3%. Besides, the inhibition in test [2] was less than 5%.
